Experimental data from ChEMBL document CHEMBL1140949, “Synthesis and evaluation of vancomycin aglycon analogues that bear modifications in the N-terminal D-leucyl amino acid” (2009).
Values after ≈ are worked out from the molar mass of the structure shown.

Key:
Staphylococcus aureus = assay: Antimicrobial activity against vancomycin-sensitive Staphylococcus aureus ATCC 25923 after 24 hrs by microtiter plate based antimicrobial assay; format: functional; conditions: ATCC 25923, 24 h
How it was run: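 Microtiter plate broth assay against vancomycin-sensitive S. aureus ATCC 25923. Unstable hydrazine-bearing analogues were tested within one day of freeing the hydrazine. They were used as crude deprotected material without reverse-phase HPLC purification, because purification caused decomposition.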

Enterococcus faecalis = assay: Antimicrobial activity against vancomycin-resistant Enterococcus faecalis BM4166 after 24 hrs by microtiter plate based antimicrobial assay; format: functional
How it was run: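 VanA-type vancomycin-resistant E. faecalis BM4166, with inducible resistance that switches cell-wall precursors from D-Ala-D-Ala to D-Ala-D-Lac on glycopeptide exposure. MIC measured in a microtiter plate format. Unstable hydrazine analogues were assayed within one day of deprotection, as crude material without HPLC purification.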

## CN[C@H](Cc1cccc(NC(=N)N)c1)C(=O)N[C@H]1C(=O)N[C@@H](CC(N)=O)C(=O)N[C@H]2C(=O)N[C@H]3C(=O)N[C@H](C(=O)N[C@H](C(=O)O)c4cc(O)cc(O)c4-c4cc3ccc4O)[C@H](O)c3ccc(c(Cl)c3)Oc3cc2cc(c3O)Oc2ccc(cc2Cl)[C@H]1O.O=C(O)C(F)(F)F
Staphylococcus aureus
  MIC: 10 µg/mL
Enterococcus faecalis
  MIC: 320 µg/mL

## CN[C@H](Cc1cccc(NN)c1)C(=O)N[C@H]1C(=O)N[C@@H](CC(N)=O)C(=O)N[C@H]2C(=O)N[C@H]3C(=O)N[C@H](C(=O)N[C@H](C(=O)O)c4cc(O)cc(O)c4-c4cc3ccc4O)[C@H](O)c3ccc(c(Cl)c3)Oc3cc2cc(c3O)Oc2ccc(cc2Cl)[C@H]1O.O=C(O)C(F)(F)F
Staphylococcus aureus
  MIC: 10 µg/mL
Enterococcus faecalis
  MIC: 320 µg/mL

## CN[C@H](Cc1cccc(N)c1)C(=O)N[C@H]1C(=O)N[C@@H](CC(N)=O)C(=O)N[C@H]2C(=O)N[C@H]3C(=O)N[C@H](C(=O)N[C@H](C(=O)O)c4cc(O)cc(O)c4-c4cc3ccc4O)[C@H](O)c3ccc(c(Cl)c3)Oc3cc2cc(c3O)Oc2ccc(cc2Cl)[C@H]1O.O=C(O)C(F)(F)F
Staphylococcus aureus
  MIC: 20 µg/mL
Enterococcus faecalis
  MIC: 320 µg/mL

## CN[C@H](Cc1cccc(CN)c1)C(=O)N[C@H]1C(=O)N[C@@H](CC(N)=O)C(=O)N[C@H]2C(=O)N[C@H]3C(=O)N[C@H](C(=O)N[C@H](C(=O)O)c4cc(O)cc(O)c4-c4cc3ccc4O)[C@H](O)c3ccc(c(Cl)c3)Oc3cc2cc(c3O)Oc2ccc(cc2Cl)[C@H]1O.O=C(O)C(F)(F)F
Staphylococcus aureus
  MIC: > 10 µg/mL
Enterococcus faecalis
  MIC: 640 µg/mL

## CN[C@H](COC(C)(C)C)C(=O)N[C@H]1C(=O)N[C@@H](CC(N)=O)C(=O)N[C@H]2C(=O)N[C@H]3C(=O)N[C@H](C(=O)N[C@H](C(=O)O)c4cc(O)cc(O)c4-c4cc3ccc4O)[C@H](O)c3ccc(c(Cl)c3)Oc3cc2cc(c3O)Oc2ccc(cc2Cl)[C@H]1O.O=C(O)C(F)(F)F
Staphylococcus aureus
  MIC: 20 µg/mL
Enterococcus faecalis
  MIC: 320 µg/mL

## CN[C@@H](C(=O)N[C@H]1C(=O)N[C@@H](CC(N)=O)C(=O)N[C@H]2C(=O)N[C@H]3C(=O)N[C@H](C(=O)N[C@H](C(=O)O)c4cc(O)cc(O)c4-c4cc3ccc4O)[C@H](O)c3ccc(c(Cl)c3)Oc3cc2cc(c3O)Oc2ccc(cc2Cl)[C@H]1O)[C@H](C)O.O=C(O)C(F)(F)F
Staphylococcus aureus
  MIC: 40 µg/mL
Enterococcus faecalis
  MIC: 800 µg/mL

## CN[C@H](CO)C(=O)N[C@H]1C(=O)N[C@@H](CC(N)=O)C(=O)N[C@H]2C(=O)N[C@H]3C(=O)N[C@H](C(=O)N[C@H](C(=O)O)c4cc(O)cc(O)c4-c4cc3ccc4O)[C@H](O)c3ccc(c(Cl)c3)Oc3cc2cc(c3O)Oc2ccc(cc2Cl)[C@H]1O.O=C(O)C(F)(F)F
Staphylococcus aureus
  MIC: 40 µg/mL
Enterococcus faecalis
  MIC: 800 µg/mL

## CCNC(=O)Nc1cccc(C[C@@H](NC)C(=O)N[C@H]2C(=O)N[C@@H](CC(N)=O)C(=O)N[C@H]3C(=O)N[C@H]4C(=O)N[C@H](C(=O)N[C@H](C(=O)O)c5cc(O)cc(O)c5-c5cc4ccc5O)[C@H](O)c4ccc(c(Cl)c4)Oc4cc3cc(c4O)Oc3ccc(cc3Cl)[C@H]2O)c1.O=C(O)C(F)(F)F
Staphylococcus aureus
  MIC: 31 µg/mL
Enterococcus faecalis
  MIC: 640 µg/mL

## CN[C@H](Cc1cccc(CNN)c1)C(=O)N[C@H]1C(=O)N[C@@H](CC(N)=O)C(=O)N[C@H]2C(=O)N[C@H]3C(=O)N[C@H](C(=O)N[C@H](C(=O)O)c4cc(O)cc(O)c4-c4cc3ccc4O)[C@H](O)c3ccc(c(Cl)c3)Oc3cc2cc(c3O)Oc2ccc(cc2Cl)[C@H]1O.O=C(O)C(F)(F)F
Staphylococcus aureus
  MIC: 1.25 µg/mL
Enterococcus faecalis
  MIC: 170 µg/mL

## CN[C@H](CCNN)C(=O)N[C@H]1C(=O)N[C@@H](CC(N)=O)C(=O)N[C@H]2C(=O)N[C@H]3C(=O)N[C@H](C(=O)N[C@H](C(=O)O)c4cc(O)cc(O)c4-c4cc3ccc4O)[C@H](O)c3ccc(c(Cl)c3)Oc3cc2cc(c3O)Oc2ccc(cc2Cl)[C@H]1O.O=C(O)C(F)(F)F
Staphylococcus aureus
  MIC: 10 µg/mL
Enterococcus faecalis
  MIC: > 400 µg/mL

## CN[C@H](CC(C)C)C(=O)N[C@H]1C(=O)N[C@@H](CC(N)=O)C(=O)N[C@H]2C(=O)N[C@H]3C(=O)N[C@H](C(=O)N[C@H](C(=O)O)c4cc(O)cc(O)c4-c4cc3ccc4O)[C@H](O)c3ccc(c(Cl)c3)Oc3cc2cc(c3O)Oc2ccc(cc2Cl)[C@H]1O [VANCOMYCIN AGLYCON]
Staphylococcus aureus
  MIC: 0.625 µg/mL (≈ 0.546 µM)
Enterococcus faecalis
  MIC: 640 µg/mL (≈ 559 µM)

## CN[C@H](CC(C)C)C(=O)N[C@H]1C(=O)N[C@@H](CC(N)=O)C(=O)N[C@H]2C(=O)N[C@H]3C(=O)N[C@H](C(=O)N[C@H](C(=O)O)c4cc(O)cc(O)c4-c4cc3ccc4O)[C@H](O)c3ccc(c(Cl)c3)Oc3cc2cc(c3O[C@@H]2O[C@H](CO)[C@@H](O)[C@H](O)[C@H]2O[C@H]2C[C@](C)(N)[C@H](O)[C@H](C)O2)Oc2ccc(cc2Cl)[C@H]1O [VANCOMYCIN]
Staphylococcus aureus
  MIC: 1.25 µg/mL (≈ 0.863 µM)
Enterococcus faecalis
  MIC: 2000 µg/mL (≈ 1380 µM)
